In data set [1] the test system is Candida albicans. Put plainly: Antifungal activity against Candida albicans ATCC 14053 after 48 hrs by broth microdilution method. To be noted: ATCC 14053, 48 h. The format is functional. An outline of the steps:
(§1)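 Yeast susceptibility by broth microdilution per NCCLS M27-A in 96-well plates. MIC is the lowest concentration inhibiting growth. Where repeat runs fully coincided, a single value is reported.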

For a further data set, the system named is Vanrija humicola. Put plainly: Antifungal activity against Cryptococcus humicolus ATCC 9949 after 48 hrs by broth microdilution method. The format is functional. Particulars: ATCC 9949, 48 h. An outline of the steps: as §1
Another data set has as its system Aspergillus niger. As to the kind of experiment: Antifungal activity against Aspergillus niger ATCC 16404 after 48 hrs by broth microdilution method. To be noted: ATCC 16404, 48 h. In kind it is functional. An outline of the steps: (§2)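 Susceptibility of filamentous fungi (molds) by broth microdilution per NCCLS M38-A in 96-well microplates. The MIC is read as the lowest inhibitory concentration. It is given as one number when replicate data fully agreed.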
For orientation: In broth dilution the organism is exposed to a series of concentrations in liquid medium.

A further data set deals with Fusarium oxysporum. As to the kind of experiment: Antifungal activity against Fusarium oxysporum VKM F-140 after 48 hrs by broth microdilution method. The format is functional. In outline: as §2
A short description of data set [2]: Toxicity against human erythrocytes assessed as hemolytic activity at 5 ug/ml. The format is cell-based, Erythrocyte. To be noted: read-out: Activity. In outline: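 Lysis of erythrocytes in defibrinated human blood was measured under buffered conditions with compound at 5 µg/mL. Percent hemolysis is the mean of blood samples from two donors.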
The test system of data set [3] is Candida albicans. As to the kind of experiment: Antifungal activity against Candida albicans ATCC 10231after 48 hrs by broth microdilution method. In kind it is functional. To be noted: ATCC 10231, 48 h.
Data set [4] can be described thus: Toxicity in Candida albicans ATCC 14053 infected iv dosed (C57BL/6xDBA/2)F1 B6D2F1 mouse. In kind it is organism-based. Particulars: in vivo.

In general, MIC refers to the smallest concentration in the dilution series that meets the test's criterion for growth inhibition. The low end stands for a more susceptible organism, the high end for a less susceptible organism. The MIC50 is an inhibitory concentration at the 50% level, which refers to growth in some studies and to a panel of isolates in others. What is called MIC90 is the lowest concentration that inhibits either 90% of growth or 90% of the strains tested, depending on the study. Low values mean higher susceptibility, high ones lower susceptibility. What is called LD50 is the dose at which mortality reaches 50%. Read a high LD50 as a less toxic substance.

In brackets after ≈: the same amount, converted by molar mass.

`C[C@@H]1[C@H](O)[C@@H](C)/C=C/C=C/C=C/C=C/C=C/C=C/C=C/[C@H](O[C@H]2O[C@@H](C)[C@H](O)[C@@H](N)[C@H]2O)C[C@@H]2O[C@](O)(C[C@@H](O)[C@H](O)CC[C@@H](O)C[C@@H](O)C[C@@H](O)CC(=O)O[C@H]1C)C[C@H](O)[C@H]2C(=O)N1CCN(CCO)CC1`: the MIC with Candida albicans [1] was 1 µg/mL (≈ 0.965 µM); in the data set with Vanrija humicola it was 2 µg/mL (≈ 1.93 µM); in the data set with Aspergillus niger, 2 µg/mL (≈ 1.93 µM); against Fusarium oxysporum it was 4 µg/mL (≈ 3.86 µM). The hemolysis at 5 ug/ml in data set [2] came out at 2%. The compound further registered an MIC50 in the data set with Candida albicans [3] of 0.13 µg/mL (≈ 0.125 µM). Further, the MIC90 against Candida albicans [3] was 0.52 µg/mL (≈ 0.502 µM).
For the compound `CCOC(=O)CNC(=O)[C@H]1[C@@H]2C[C@@H](O[C@H]3O[C@@H](C)[C@H](O)[C@@H](N)[C@H]3O)/C=C/C=C/C=C/C=C/C=C/C=C/C=C/[C@H](C)[C@@H](O)[C@@H](C)[C@H](C)OC(=O)C[C@H](O)C[C@H](O)C[C@H](O)CC[C@@H](O)[C@H](O)C[C@](O)(C[C@@H]1O)O2`, the MIC came to 1 µg/mL (≈ 0.991 µM) in the data set with Candida albicans [1], 1 µg/mL (≈ 0.991 µM) with Vanrija humicola, 2 µg/mL (≈ 1.98 µM) in the data set with Aspergillus niger and 4 µg/mL (≈ 3.96 µM) in the data set with Fusarium oxysporum. Besides, the hemolysis at 5 ug/ml in data set [2] is 38%. For the same compound, in the data set with Candida albicans [3], the MIC50 was determined as 0.15 µg/mL (≈ 0.149 µM). This compound came in with an MIC90 in the data set with Candida albicans [3] of 0.36 µg/mL (≈ 0.357 µM).
Take `C[C@@H]1[C@H](O)[C@@H](C)/C=C/C=C/C=C/C=C/C=C/C=C/C=C/[C@H](O[C@H]2O[C@@H](C)[C@H](O)[C@@H](N)[C@H]2O)C[C@@H]2O[C@](O)(C[C@@H](O)[C@H](O)CC[C@@H](O)C[C@@H](O)C[C@@H](O)CC(=O)O[C@H]1C)C[C@H](O)[C@H]2C(=O)NCCCO`: the MIC is 1 µg/mL (≈ 1.02 µM) in the data set with Candida albicans [1], 1 µg/mL (≈ 1.02 µM) in the data set with Vanrija humicola, 2 µg/mL (≈ 2.04 µM) in the data set with Aspergillus niger and 2 µg/mL (≈ 2.04 µM) in the data set with Fusarium oxysporum. Also, in data set [2], the hemolysis at 5 ug/ml was 4%. Moreover, the MIC50 in the data set on Candida albicans [3] turned out to be 0.09 µg/mL (≈ 0.0917 µM). In the data set with Candida albicans [3], the MIC90 was 0.27 µg/mL (≈ 0.275 µM).
On to `C[C@@H]1[C@H](O)[C@@H](C)/C=C/C=C/C=C/C=C/C=C/C=C/C=C/[C@H](O[C@H]2O[C@@H](C)[C@H](O)[C@@H](NC[C@]3(O)OC[C@@H](O)[C@@H](O)[C@@H]3O)[C@H]2O)C[C@@H]2O[C@](O)(C[C@@H](O)[C@H](O)CC[C@@H](O)C[C@@H](O)C[C@@H](O)CC(=O)O[C@H]1C)C[C@H](O)[C@H]2C(=O)O`, for which the minimum inhibitory concentration (MIC) against Candida albicans [1] stood at 1 µg/mL (≈ 0.921 µM); with Vanrija humicola it was 1 µg/mL (≈ 0.921 µM); against Aspergillus niger, 2 µg/mL (≈ 1.84 µM); in the data set on Fusarium oxysporum, 8 µg/mL (≈ 7.36 µM). Also, the hemolysis at 5 ug/ml in data set [2] was 5%.
`C[C@@H]1[C@H](O)[C@@H](C)/C=C/C=C/C=C/C=C/C=C/C=C/C=C/[C@H](O[C@H]2O[C@@H](C)[C@H](O)[C@@H](NC[C@]3(O)OC[C@@H](O)[C@H](O)[C@@H]3O)[C@H]2O)C[C@@H]2O[C@](O)(C[C@@H](O)[C@H](O)CC[C@@H](O)C[C@@H](O)C[C@@H](O)CC(=O)O[C@H]1C)C[C@H](O)[C@H]2C(=O)O`: the MIC against Candida albicans [1] was 1 µg/mL (≈ 0.921 µM); in the data set on Vanrija humicola, 1 µg/mL (≈ 0.921 µM); in the data set on Aspergillus niger, 2 µg/mL (≈ 1.84 µM); against Fusarium oxysporum, 8 µg/mL (≈ 7.36 µM). Also, the hemolysis at 5 ug/ml in data set [2] is 8%.
Turning to `C[C@@H]1[C@H](O)[C@@H](C)/C=C/C=C/C=C/C=C/C=C/C=C/C=C/[C@H](O[C@H]2O[C@@H](C)[C@H](O)[C@@H](N)[C@H]2O)C[C@@H]2O[C@](O)(C[C@@H](O)[C@H](O)CC[C@@H](O)C[C@@H](O)C[C@@H](O)CC(=O)O[C@H]1C)C[C@H](O)[C@H]2C(=O)O`, the minimum inhibitory concentration (MIC) was found to be 1 µg/mL (≈ 1.08 µM) in the data set on Candida albicans [1], 1 µg/mL (≈ 1.08 µM) in the data set with Vanrija humicola, 1 µg/mL (≈ 1.08 µM) in the data set on Aspergillus niger and 4 µg/mL (≈ 4.33 µM) in the data set with Fusarium oxysporum. The hemolysis at 5 ug/ml in data set [2] came out at 41%. In data set [4], this compound came in with a median lethal dose (LD50) of 2.2 mg/kg. Also, in data set [4], the MTD stood at 0.64 mg/kg. In addition, the MIC50 in the data set with Candida albicans [3] was determined as 0.12 µg/mL (≈ 0.13 µM). Also, in the data set on Candida albicans [3], the MIC90 worked out at 0.4 µg/mL (≈ 0.433 µM).
For `C[C@@H]1[C@H](O)[C@@H](C)/C=C/C=C/C=C/C=C/C=C/C=C/C=C/[C@H](O[C@H]2O[C@@H](C)[C@H](O)[C@@H](NC[C@]3(O)OC[C@@H](O)[C@@H](O[C@@H]4O[C@H](CO)[C@H](O)[C@H](O)[C@H]4O)[C@@H]3O)[C@H]2O)C[C@@H]2O[C@](O)(C[C@@H](O)[C@H](O)CC[C@@H](O)C[C@@H](O)C[C@@H](O)CC(=O)O[C@H]1C)C[C@H](O)[C@H]2C(=O)O`, the minimal inhibitory concentration (MIC) came to 2 µg/mL (≈ 1.6 µM) against Candida albicans [1], 2 µg/mL (≈ 1.6 µM) in the data set on Vanrija humicola, 2 µg/mL (≈ 1.6 µM) in the data set with Aspergillus niger and 8 µg/mL (≈ 6.41 µM) against Fusarium oxysporum. Further, the hemolysis at 5 ug/ml in data set [2] is 4%.
Take `C[C@@H]1[C@H](O)[C@@H](C)/C=C/C=C/C=C/C=C/C=C/C=C/C=C/[C@H](O[C@H]2O[C@@H](C)[C@H](O)[C@@H](N)[C@H]2O)C[C@@H]2O[C@](O)(C[C@@H](O)[C@H](O)CC[C@@H](O)C[C@@H](O)C[C@@H](O)CC(=O)O[C@H]1C)C[C@H](O)[C@H]2C(=O)NCCCN(C)C`: the MIC against Candida albicans [1] was determined as 1 µg/mL (≈ 0.992 µM); in the data set with Vanrija humicola, 1 µg/mL (≈ 0.992 µM); in the data set with Aspergillus niger, 2 µg/mL (≈ 1.98 µM); in the data set with Fusarium oxysporum, 2 µg/mL (≈ 1.98 µM). Moreover, the hemolysis at 5 ug/ml in data set [2] is 2%. The median lethal dose (LD50) in data set [4] amounted to 16.4 mg/kg. Besides, the MTD in data set [4] is 11.9 mg/kg. Also, in the data set with Candida albicans [3], the MIC50 is 0.08 µg/mL (≈ 0.0793 µM). Also, in the data set with Candida albicans [3], the MIC90 turned out to be 0.3 µg/mL (≈ 0.298 µM).
`C[C@@H]1[C@H](O)[C@@H](C)/C=C/C=C/C=C/C=C/C=C/C=C/C=C/[C@H](O[C@H]2O[C@@H](C)[C@H](O)[C@@H](N(CCCN)CCCN)[C@H]2O)C[C@@H]2O[C@](O)(C[C@@H](O)[C@H](O)CC[C@@H](O)C[C@@H](O)C[C@@H](O)CC(=O)O[C@H]1C)C[C@H](O)[C@H]2C(=O)O`: the MIC in the data set on Candida albicans [1], with Vanrija humicola, with Aspergillus niger and in the data set on Fusarium oxysporum was 1 µg/mL (≈ 0.963 µM) throughout. Moreover, the hemolysis at 5 ug/ml in data set [2] was 15%. This compound also displayed an MIC50 in the data set on Candida albicans [3] of 0.04 µg/mL (≈ 0.0385 µM). Also, the MIC90 with Candida albicans [3] was 0.13 µg/mL (≈ 0.125 µM).
In the case of `C[C@@H]1[C@H](O)[C@@H](C)/C=C/C=C/C=C/C=C/C=C/C=C/C=C/[C@H](O[C@@H]2O[C@H](C)[C@@H](O)[C@H](N)[C@@H]2O)C[C@@H]2O[C@](O)(C[C@@H](O)C[C@@H](O)[C@H](O)CC[C@@H](O)C[C@@H](O)CC(=O)O[C@H]1C)C[C@H](O)[C@H]2C(=O)O` [AMPHOTERICIN B], the MIC came to 1 µg/mL (≈ 1.08 µM) against Candida albicans [1], 1 µg/mL (≈ 1.08 µM) in the data set with Vanrija humicola, 1 µg/mL (≈ 1.08 µM) with Aspergillus niger and 4 µg/mL (≈ 4.33 µM) in the data set on Fusarium oxysporum. For the same compound, the hemolysis at 5 ug/ml in data set [2] turned out to be 30%. In data set [4], this compound returned a 50% lethal dose (LD50) of 2.8 mg/kg. The compound also had an MTD in data set [4] of 2.01 mg/kg. Moreover, the MIC50 against Candida albicans [3] stood at 0.11 µg/mL (≈ 0.119 µM). Moreover, the MIC90 with Candida albicans [3] was determined as 0.36 µg/mL (≈ 0.39 µM).

(Values after ChEMBL document CHEMBL1139324, “Chemical modification and biological evaluation of new semisynthetic derivatives of 28,29-Didehydronystatin A1 (S44HP), a genetically engineered antifungal polyene macrolide antibiotic” (J Med Chem, 2009).)
